Measured values taken from ChEMBL document CHEMBL4725488, “Dual-Stage Picolinic Acid-Derived Inhibitors of Toxoplasma gondii” (ACS Med Chem Lett, 2020).
Values after ≈ are worked out from the molar mass of the structure shown. Active and inactive are the calls of the source. The rule behind the calls is not given here.

Columns and labels:
[1] = Selectivity index, ratio of CC50 for human HFF cells to EC50 for Toxoplasma gondii ME49 tachyzoites infected in human HFF cells; assay type: toxicity, cell-based
Summary of the method: (§1)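 Selectivity index computed as CC50 in uninfected HFF cells (72 h exposure) divided by EC50 for the bradyzoite or tachyzoite growth assay run in the same HFF line.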

[2] = Selectivity index, ratio of CC50 for human HFF cells to EC50 for Toxoplasma gondii ME49 bradyzoite infected in human HFF cells; assay type: toxicity, cell-based; summary of the method: as §1
Toxoplasma gondii [3] = test: Antiparasitic activity against Toxoplasma gondii ME49 bradyzoite infected in human HFF-1 cells assessed as inhibition of parasitic growth preincubated for 48 hrs followed by [5,6-3H]uracil addition and measured after 24 hrs by liquid scintillation counting analysis; assay type: functional, organism-based
Summary of the method: (§2)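 HFF host cells harbouring tachyzoites, or bradyzoites differentiated in vitro by base-mediated maturation, were exposed to compounds in dose–response format. EC50 was the concentration inhibiting 50% of parasites. Tested at least in triplicate (n ≥ 3) unless noted, some in duplicate (n = 2).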

Toxoplasma gondii [4] = test: Antiparasitic activity against Toxoplasma gondii ME49 tachyzoites infected in human HFF-1 cells assessed as inhibition of parasitic growth preincubated for 48 hrs followed by [5,6-3H]uracil addition and measured after 24 hrs by liquid scintillation counting analysis; assay type: functional, organism-based; summary of the method: as §2
[5] = (§3) Cytotoxicity against HFF cells assessed as reduction in cell viability incubated for 72 hrs by Cell titer assay; assay type: cell-based; conditions: human, HFF cells
Summary of the method: (§4)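 Uninfected HFF cells exposed to compounds for 72 h. CC50 is the concentration that cuts cell viability by 50%. At least triplicate (n ≥ 3) unless noted, some in duplicate.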

[6] = Stability in CD-1 mouse plasma assessed as parent compound remaining measured after 60 mins by LC-MS/MS method; assay type: ADME, cell-free; conditions: for remaining at 1 h: CD-1, mouse, read-out: Stabilty
Summary of the method: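 Mouse plasma, reported as percent parent compound remaining after 1 h.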

[7] = Stability in CD-1 mouse liver microsomes assessed as parent compound remaining measured after 60 mins by LC-MS method; assay type: ADME, Microsome; conditions: for remaining at 1 h: CD-1, mouse, liver microsomes, read-out: Stabilty; for Stabilty: mouse, microsomes, 1 h
Summary of the method: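 Mouse microsomes, reported as percent parent compound remaining after 1 h.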

[8] = Kinetic aqueous solubility of the compound in pH 7.4; assay type: physicochemical; conditions: buffer, read-out: Kinetic_solubility
Summary of the method: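 Kinetic aqueous solubility measured at pH 7.4.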

[9] = Lipophilicity log D of compound at pH 7.4; assay type: physicochemical; conditions: buffer
Summary of the method: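 LogD at pH 7.4, determined experimentally.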

[10] = Permeability of compound by PAMPA-BBB assay; assay type: ADME; conditions: read-out: permeability
Summary of the method: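 Blood–brain barrier PAMPA, with permeability reported as Pe (10–6 cm/s).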

[11] = biological target: T1, Hexokinase (Toxoplasma gondii) (UniProt Q969A8); test: Inhibition of hexokinase in Toxoplasma gondii ME49 infected human HFF cells assessed as 13C6-glucose-6-phosphate treated at 2 x EC50 4 hrs postinfection for 5 hrs media changed with [13C6]-glucose; assay type: cell-based
T1 sequence (whole entry): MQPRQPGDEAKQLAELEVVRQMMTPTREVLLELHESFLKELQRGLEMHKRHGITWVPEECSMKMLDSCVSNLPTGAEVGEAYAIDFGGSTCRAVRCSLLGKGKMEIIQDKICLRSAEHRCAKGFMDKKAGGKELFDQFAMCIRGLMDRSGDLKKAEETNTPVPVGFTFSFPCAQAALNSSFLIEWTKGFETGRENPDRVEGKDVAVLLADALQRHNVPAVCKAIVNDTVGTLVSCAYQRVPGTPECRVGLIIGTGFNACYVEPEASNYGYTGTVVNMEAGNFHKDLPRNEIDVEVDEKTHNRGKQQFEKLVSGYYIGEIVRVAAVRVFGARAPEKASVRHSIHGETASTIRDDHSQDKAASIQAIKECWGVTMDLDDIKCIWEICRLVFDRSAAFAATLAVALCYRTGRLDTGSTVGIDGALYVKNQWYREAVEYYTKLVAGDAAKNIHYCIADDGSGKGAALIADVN
Summary of the method: (§5)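 Infected HFF cells were treated 4 h postinfection with DMSO or compound (2 or 6 × EC50). After 5 h the medium was switched to glucose-free RPMI with 13C6-glucose and labelled for 10 min. Samples were rapidly quenched, processed and analysed by broad-spectrum mass spectrometry for 13C6-glucose-6-phosphate (hexokinase product) against DMSO.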

Toxoplasma gondii [12] = test: Ex vivo inhibition of Toxoplasma gondii ME49 bradyzoite isolated from 30 days post infection brain of C57BL/6J mouse transferred to human HFF cells after 3 days using anti-BAG1 by fluorescence assay; assay type: functional; conditions: time 72.0 hrs
Summary of the method: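 Bradyzoites were harvested from brains of four infected mice 30+ days after infection, purified and transferred to HFF cells. Compound was added at 1, 3 or 6 × EC50 and incubated 3 days against a DMSO control. Monolayers were fixed, labelled with anti-BAG1 antibody against a bradyzoite-specific antigen, and imaged by fluorescence.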

[13] = biological target: T1, Hexokinase (Toxoplasma gondii); test: Inhibition of hexokinase in Toxoplasma gondii ME49 infected human HFF cells assessed as 13C6-glucose-6-phosphate treated at 6 x EC50 4 hrs postinfection for 5 hrs media changed with [13C6]-glucose; assay type: cell-based; summary of the method: as §5
[14] = Ratio of AUC in brain to plasma in male Balb/c mouse at 15 mg/kg, ip; assay type: ADME, organism-based; conditions: read-out: BPR
Summary of the method: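 Male BALB/c mice given a single 15 mg/kg ip injection as a clear solution of the sodium salt. Plasma sampled at 30 min and 2 h after dosing, brain at 2 h. Terminal mean AUC to 2 h determined for plasma (ng/mL) and brain (ng/g). Brain-to-plasma ratio taken from these AUCs.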

[15] = Plasma concentration at 2 hrs in male Balb/c mouse plasma at 15 mg/kg, ip; conditions: in vivo
[16] = Concentration at 2 hrs in male Balb/c mouse brain at 15 mg/kg, ip; conditions: in vivo
[17] = Protein binding in male Balb/c mouse at 15 mg/kg, ip; assay type: ADME, organism-based; conditions: plasma, read-out: PB (converted)
HFF = test: as §3; assay type: cell-based; conditions: human, hff, 72 h; summary of the method: as §4
[18] = HFF cells, read-out: Selectivity ratio

Structure (SMILES)	selectivity ratio [1, 18]	selectivity ratio [2, 18]	EC50 (Toxoplasma gondii [3]; Toxoplasma gondii, ME49, HFF-1)	EC50 (Toxoplasma gondii [4]; Toxoplasma gondii, ME49, HFF-1)	CC50 at 72 h [5]	other results
O=C(Nc1cc(Cl)cnc1C(=O)O)c1ccccc1	> 20.7	> 11.2	4.47 µM	2.42 µM	> 50 µM	–
CC(C)(C)c1ccc(C(=O)Nc2cc(Cl)cnc2C(N)=O)cc1	–	> 50	> 10 µM	> 10 µM	> 50 µM	–
COC(=O)c1ncc(Cl)cc1NC(=O)c1ccc(C(C)(C)C)cc1	> 116	> 87.7	0.57 µM	0.43 µM	> 50 µM	remaining at 1 h [6]: 24.7%; remaining at 1 h [7]: 2.7%; solubility kinetic [8]: < 1.6 µM; logD ([9]; read-out: logD): 5.3
COc1ccc(C(=O)Nc2cc(Cl)cnc2C(=O)O)cc1	> 7	–	2.41 µM	7.1 µM	> 50 µM	selectivity ratio ([2]; HFF cells, read-out: Selectivity Index): > 20.7
Cc1ccc(C(=O)Nc2cc(Cl)cnc2C(=O)O)cc1	12.3	16.5	1.1 µM	1.48 µM	18.2 µM	–
CC(C)(C)c1ccc(C(=O)Nc2cc(Cl)c(-c3ccccc3)nc2C(=O)O)cc1	86.1	118	0.41 µM	0.56 µM	48.2 µM	remaining at 1 h [6]: 97.1%; remaining at 1 h [7]: 85.1%; solubility kinetic [8]: 6.4 µM (≈ 2.62 µg/mL); Papp [10]: 5.4 ×10⁻⁶ cm/s; logD ([9]; read-out: logD): 3.9
CC(C)(C)c1ccc(C(=O)Nc2cc(Cl)cnc2C(=O)O)cc1 [listing 1 of 2 here]	–	–	–	–	–	inhibition [11]: inactive; inhibition (Toxoplasma gondii [12]): Active; inhibition [13]: inactive
CC(C)(C)c1ccc(C(=O)Nc2cc(Cl)ncc2C(=O)O)cc1	–	> 10	> 10 µM	> 10 µM	23.6 µM	–
COc1ccccc1C(=O)Nc1cc(Cl)cnc1C(=O)O	> 14.3	> 10.2	4.9 µM	3.5 µM	> 50 µM	–
CC(C)(C)c1ccc(C(=O)Nc2cccnc2C(=O)O)cc1	8.1	4.2	2.16 µM	1.11 µM	9 µM	–
CC(C)(C)c1ccc(C(=O)Nc2ccc(Br)nc2C(=O)O)cc1	> 9.7	> 12.6	3.96 µM	5.14 µM	> 50 µM	–
CC(C)(C)c1ccc(C(=O)Nc2cc(Cl)cnc2-c2nnn[nH]2)cc1	1.5	0.5	2.45 µM	0.8 µM	1.2 µM	–
COC(=O)c1cnc(Cl)cc1NC(=O)c1ccc(C(C)(C)C)cc1	> 29.6	> 10	> 10 µM	1.69 µM	> 50 µM	–
CC(C)(C)c1ccc(C(=O)Nc2cc(Cl)c(Br)nc2C(=O)O)cc1	> 13	> 12.2	4.09 µM	3.85 µM	> 50 µM	–
CC(C)(C)c1ccc(C(=O)Nc2cc(Cl)cnc2C(=O)[O-])cc1.[Na+]	–	–	–	–	–	selectivity ratio [1]: 6.6; Stabilty ([6]; mouse, 1 h): 88.1%; selectivity ratio [2]: 9.1; Kp [14]: 0.1; Stabilty [7]: 100%; plasma concentration at 2 h [15]: 7883 ng/mL; EC50 (Toxoplasma gondii [3]; hff-1): 0.23 µM; solubility kinetic [8]: 164 µM; brain concentration at 2 h [16]: 816 ng/g; EC50 (Toxoplasma gondii [4]; hff-1): 0.32 µM; fraction unbound [17]: 0.005; CC50 (HFF): 2.1 µM; logD [9]: 2.6
CC(C)(C)c1ccc(C(=O)Nc2cc(Cl)cnc2C(=O)O)cc1 [listing 2 of 2 here]	10.4	7.1	0.35 µM	0.24 µM	2.5 µM	remaining at 1 h [6]: 98.4%; Stabilty [7]: 75.4%; solubility kinetic [8]: 33 µM (≈ 11 µg/mL); Papp [10]: 6.9 ×10⁻⁶ cm/s; logD ([9]; read-out: logD): 2.7
COc1cccc(C(=O)Nc2cc(Cl)cnc2C(=O)O)c1	> 27.5	> 8.1	6.2 µM	1.82 µM	> 50 µM	–
CC(C)(C)c1ccc(C(=O)Nc2cc(Cl)c(-c3ccccc3)cc2C(=O)O)cc1	–	–	0.99 µM	0.46 µM	> 50 µM	remaining at 1 h [6]: 100%; remaining at 1 h [7]: 69.2%; solubility kinetic [8]: 2.7 µM (≈ 1.1 µg/mL); logD ([9]; read-out: logD): 5.4
